25 compounds from ChEMBL document CHEMBL1146260, “Synthesis and antifungal activity of 1H-indole-4,7-diones” (2007) can be followed below.

≈ marks a conversion by molar mass, not a printed value.

Type in all cases: functional
For one assay, the system named is Candida albicans. Put plainly: Antifungal activity against Candida albicans Berkout KCCM 50235 after 1 day by 2-fold broth dilution method. The conditions noted are these: KCCM 50235, 24 h. Put shortly: (§1)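 MIC by 2-fold broth dilution in modified Sabouraud dextrose broth; inoculum about 1 · 10⁵ cells/mL; final drug concentrations […]; 37 °C, read after 1 day; 5-fluorocytosine run as standard agent.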
(Broth dilution looks for growth in wells or tubes with falling amounts of substance.)

For a further assay, the system named is Candida tropicalis. Put plainly: Antifungal activity against Candida tropicalis Berkout KCCM 50662 after 1 day by 2-fold broth dilution method. To be noted: KCCM 50662, 24 h. The method in brief:
as §1

The test system of the next assay is Pichia kudriavzevii. Put plainly: Antifungal activity against Candida krusei Berkout KCCM 11655 after 1 day by 2-fold broth dilution method. The conditions noted are these: KCCM 11655, 24 h. Put shortly:
as §1

The next assay relates to Cryptococcus neoformans. Put plainly: Antifungal activity against Cryptococcus neoformans KCCM 50564 after 1 day by 2-fold broth dilution method. To be noted: KCCM 50564, 24 h. Put shortly:
as §1

Another assay deals with Aspergillus niger. Briefly: Antifungal activity against Aspergillus niger KCTC 1231 after 2 days by 2-fold broth dilution method. To be noted: KCTC 1231, 48 h. Put shortly: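 Two-fold broth dilution MIC in modified Sabouraud dextrose broth, inoculum about 1 · 10⁵ cells/mL, final agent range […]; incubated at 37 °C, MIC read after 2 days; 5-fluorocytosine as standard agent.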

Consider `COC(=O)c1cn(-c2ccc(Br)cc2)c2c1C(=O)C(C)=C(C)C2=O`, for which the MIC with Candida albicans was 50 µg/mL (≈ 129 µM); in the assay with Candida tropicalis, 6.3 µg/mL (≈ 16.2 µM); against Pichia kudriavzevii it was 50 µg/mL (≈ 129 µM); in the assay on Cryptococcus neoformans, 50 µg/mL (≈ 129 µM); in the assay with Aspergillus niger it was 3.2 µg/mL (≈ 8.24 µM).
`COC(=O)c1cn(-c2ccc(I)cc2)c2c1C(=O)C(C)=C(C)C2=O`: the minimum inhibitory concentration (MIC) is 25 µg/mL (≈ 57.4 µM) in the assay on Candida albicans; 12.5 µg/mL (≈ 28.7 µM) with Candida tropicalis; 50 µg/mL (≈ 115 µM) in the assay with Pichia kudriavzevii; 50 µg/mL (≈ 115 µM) against Cryptococcus neoformans; 100 µg/mL (≈ 230 µM) against Aspergillus niger.
Consider `COC(=O)c1cn(-c2ccc(OC)cc2)c2c1C(=O)C(C)=C(C)C2=O`, for which the minimum inhibitory concentration (MIC) in the assay on Candida albicans is greater than 100 µg/mL; in the assay with Candida tropicalis it was 50 µg/mL (≈ 147 µM); in the assay on Pichia kudriavzevii it was 3.2 µg/mL (≈ 9.43 µM); with Cryptococcus neoformans it was 100 µg/mL (≈ 295 µM); against Aspergillus niger, greater than 100 µg/mL.
With `COC(=O)c1cn(-c2ccc(C)c(C)c2)c2c1C(=O)C(C)=C(C)C2=O`, the minimal inhibitory concentration (MIC) is 12.5 µg/mL (≈ 37.1 µM) in the assay with Candida albicans; greater than 100 µg/mL in the assay with Candida tropicalis; 0.8 µg/mL (≈ 2.37 µM) with Pichia kudriavzevii; 1.6 µg/mL (≈ 4.74 µM) with Cryptococcus neoformans; 6.3 µg/mL (≈ 18.7 µM) against Aspergillus niger.
`CCc1ccc(-n2cc(C(=O)OC)c3c2C(=O)C(C)=C(C)C3=O)cc1`: the MIC amounted to 25 µg/mL (≈ 74.1 µM) with Candida albicans; 50 µg/mL (≈ 148 µM) against Candida tropicalis; 50 µg/mL (≈ 148 µM) with Pichia kudriavzevii; 50 µg/mL (≈ 148 µM) in the assay with Cryptococcus neoformans; 3.2 µg/mL (≈ 9.48 µM) against Aspergillus niger.
As to `O=C1C(Sc2ccccc2)=C(Sc2ccccc2)C(=O)c2[nH]ccc21`, the minimal inhibitory concentration (MIC) against Candida albicans is greater than 100 µg/mL; against Candida tropicalis it was greater than 100 µg/mL; in the assay with Pichia kudriavzevii, greater than 100 µg/mL; in the assay with Cryptococcus neoformans, 12.5 µg/mL (≈ 34.4 µM); with Aspergillus niger it was 50 µg/mL (≈ 138 µM).
`COC(=O)c1cn(C)c2c1C(=O)C(C)=C(C)C2=O`: the minimal inhibitory concentration (MIC) with Candida albicans is greater than 100 µg/mL; with Candida tropicalis it was greater than 100 µg/mL; against Pichia kudriavzevii it was 3.2 µg/mL (≈ 12.9 µM); in the assay with Cryptococcus neoformans, 1.6 µg/mL (≈ 6.47 µM); against Aspergillus niger, greater than 100 µg/mL.
Consider `O=C1C(Sc2ccc(Cl)cc2)=C(Sc2ccc(Cl)cc2)C(=O)c2[nH]ccc21`, for which the MIC was greater than 100 µg/mL with Candida albicans; 12.5 µg/mL (≈ 28.9 µM) against Candida tropicalis; 25 µg/mL (≈ 57.8 µM) with Pichia kudriavzevii; 3.2 µg/mL (≈ 7.4 µM) against Cryptococcus neoformans; greater than 100 µg/mL in the assay with Aspergillus niger.
On to `CCOC(=O)c1cn(C)c2c1C(=O)C(C)=C(C)C2=O`, for which the minimal inhibitory concentration (MIC) is greater than 100 µg/mL against Candida albicans; 25 µg/mL (≈ 95.7 µM) in the assay on Candida tropicalis; 50 µg/mL (≈ 191 µM) against Pichia kudriavzevii; 100 µg/mL (≈ 383 µM) with Cryptococcus neoformans; greater than 100 µg/mL against Aspergillus niger.
`COC(=O)c1cn(-c2ccc(F)cc2)c2c1C(=O)C(C)=C(C)C2=O`: the MIC in the assay with Candida albicans was greater than 100 µg/mL; in the assay on Candida tropicalis it was greater than 100 µg/mL; in the assay on Pichia kudriavzevii, 3.2 µg/mL (≈ 9.78 µM); against Cryptococcus neoformans, 3.2 µg/mL (≈ 9.78 µM); with Aspergillus niger it was 12.5 µg/mL (≈ 38.2 µM).
As to `O=C1C(Sc2ccc(Br)cc2)=C(Sc2ccc(Br)cc2)C(=O)c2[nH]ccc21`, the minimal inhibitory concentration (MIC) in the assay on Candida albicans was greater than 100 µg/mL; against Candida tropicalis, greater than 100 µg/mL; with Pichia kudriavzevii it was greater than 100 µg/mL; against Cryptococcus neoformans, 3.2 µg/mL (≈ 6.14 µM); with Aspergillus niger, 12.5 µg/mL (≈ 24 µM).
As for `CCOC(=O)C(C#N)C1=C(Cl)C(=O)C(C)=C(C)C1=O` (stereo not given), the MIC was greater than 100 µg/mL in the assay with Candida albicans; greater than 100 µg/mL against Candida tropicalis; 100 µg/mL (≈ 355 µM) with Pichia kudriavzevii; 25 µg/mL (≈ 88.7 µM) against Cryptococcus neoformans; greater than 100 µg/mL in the assay on Aspergillus niger.
On to `Cc1cccc(SC2=C(Sc3cccc(C)c3)C(=O)c3[nH]ccc3C2=O)c1`, for which the minimal inhibitory concentration (MIC) was greater than 100 µg/mL with Candida albicans; 12.5 µg/mL (≈ 31.9 µM) with Candida tropicalis; greater than 100 µg/mL against Pichia kudriavzevii; 3.2 µg/mL (≈ 8.17 µM) with Cryptococcus neoformans; 50 µg/mL (≈ 128 µM) with Aspergillus niger.
Turning to `O=C1C(Sc2ccc(F)c(F)c2)=C(Sc2ccc(F)c(F)c2)C(=O)c2[nH]ccc21`, the MIC against Candida albicans was greater than 100 µg/mL; in the assay with Candida tropicalis, greater than 100 µg/mL; with Pichia kudriavzevii, 12.5 µg/mL (≈ 28.7 µM); in the assay on Cryptococcus neoformans it was 50 µg/mL (≈ 115 µM); in the assay with Aspergillus niger, greater than 100 µg/mL.
`O=C1C(Sc2cccc(Cl)c2)=C(Sc2cccc(Cl)c2)C(=O)c2[nH]ccc21`: the MIC against Candida albicans was 6.3 µg/mL (≈ 14.6 µM); against Candida tropicalis, 1.6 µg/mL (≈ 3.7 µM); in the assay with Pichia kudriavzevii, 25 µg/mL (≈ 57.8 µM); against Cryptococcus neoformans it was 3.2 µg/mL (≈ 7.4 µM); against Aspergillus niger, 25 µg/mL (≈ 57.8 µM).
On to `O=C1C(Sc2ccc(O)cc2)=C(Sc2ccc(O)cc2)C(=O)c2[nH]ccc21`, for which the MIC in the assay with Candida albicans is 50 µg/mL (≈ 126 µM); in the assay on Candida tropicalis it was 50 µg/mL (≈ 126 µM); against Pichia kudriavzevii, greater than 100 µg/mL; against Cryptococcus neoformans it was 25 µg/mL (≈ 63.2 µM); in the assay on Aspergillus niger, greater than 100 µg/mL.
Take `COC(=O)C(C#N)C1=C(Cl)C(=O)C(C)=C(C)C1=O` (stereo not given): the minimal inhibitory concentration (MIC) with Candida albicans is greater than 100 µg/mL; in the assay with Candida tropicalis, greater than 100 µg/mL; against Pichia kudriavzevii, 100 µg/mL (≈ 374 µM); in the assay with Cryptococcus neoformans, 6.3 µg/mL (≈ 23.5 µM); in the assay on Aspergillus niger, greater than 100 µg/mL.
For the compound `COC(=O)c1cn(-c2ccccc2)c2c1C(=O)C(C)=C(C)C2=O`, the MIC against Candida albicans came out at 3.2 µg/mL (≈ 10.3 µM); with Candida tropicalis, 12.5 µg/mL (≈ 40.4 µM); with Pichia kudriavzevii, 1.6 µg/mL (≈ 5.17 µM); with Cryptococcus neoformans it was 6.3 µg/mL (≈ 20.4 µM); in the assay with Aspergillus niger, 25 µg/mL (≈ 80.8 µM).
As to `O=C1C(Sc2ccc(F)cc2)=C(Sc2ccc(F)cc2)C(=O)c2[nH]ccc21`, the MIC in the assay on Candida albicans is greater than 100 µg/mL; with Candida tropicalis, 25 µg/mL (≈ 62.6 µM); in the assay with Pichia kudriavzevii it was 3.2 µg/mL (≈ 8.01 µM); in the assay with Cryptococcus neoformans, 6.3 µg/mL (≈ 15.8 µM); against Aspergillus niger, 100 µg/mL (≈ 250 µM).
For `Cc1ccc(SC2=C(Sc3ccc(C)c(C)c3)C(=O)c3[nH]ccc3C2=O)cc1C`, in that order: greater than 100 µg/mL, greater than 100 µg/mL, greater than 100 µg/mL, 50 µg/mL (≈ 119 µM) and 100 µg/mL (≈ 238 µM).
The corresponding values for `COC(=O)c1cn(-c2ccc(C(C)C)cc2)c2c1C(=O)C(C)=C(C)C2=O` are 12.5 µg/mL (≈ 35.6 µM), 12.5 µg/mL (≈ 35.6 µM), 100 µg/mL (≈ 285 µM), 100 µg/mL (≈ 285 µM) and 3.2 µg/mL (≈ 9.11 µM).
For `COC(=O)c1cn(-c2ccc(Cl)cc2)c2c1C(=O)C(C)=C(C)C2=O`, in that order: 12.5 µg/mL (≈ 36.4 µM), 12.5 µg/mL (≈ 36.4 µM), 0.8 µg/mL (≈ 2.33 µM), 12.5 µg/mL (≈ 36.4 µM) and 25 µg/mL (≈ 72.7 µM).
For the compound `COC(=O)c1cn(-c2ccc(C)cc2)c2c1C(=O)C(C)=C(C)C2=O`, the minimum inhibitory concentration (MIC) was greater than 100 µg/mL against Candida albicans; greater than 100 µg/mL in the assay on Candida tropicalis; 3.2 µg/mL (≈ 9.9 µM) against Pichia kudriavzevii; 0.8 µg/mL (≈ 2.47 µM) in the assay with Cryptococcus neoformans; greater than 100 µg/mL against Aspergillus niger.
For the compound `COC(=O)c1cn(-c2ccc(OC(F)(F)F)cc2)c2c1C(=O)C(C)=C(C)C2=O`, the MIC against Candida albicans is greater than 100 µg/mL; with Candida tropicalis it was greater than 100 µg/mL; against Pichia kudriavzevii, 6.3 µg/mL (≈ 16 µM); against Cryptococcus neoformans, 1.6 µg/mL (≈ 4.07 µM); against Aspergillus niger, 3.2 µg/mL (≈ 8.14 µM).
As to `Nc1nc(=O)[nH]cc1F` [FLUCYTOSINE], the MIC stood at 6.3 µg/mL (≈ 48.8 µM) in the assay on Candida albicans; 12.5 µg/mL (≈ 96.8 µM) in the assay on Candida tropicalis; 6.3 µg/mL (≈ 48.8 µM) in the assay on Pichia kudriavzevii; 12.5 µg/mL (≈ 96.8 µM) in the assay with Cryptococcus neoformans; 50 µg/mL (≈ 387 µM) against Aspergillus niger.

As a reminder, the MIC is the lowest concentration that inhibits growth of the organism. A lower MIC goes with a more susceptible organism.
